Calls of active or inactive are those of the source. No cut-off for these calls is given here.
Key:
A549 [1] = experiment: Effect on DNA polymerase beta expression in human A549 cells at 3 uM after 48 hrs by Western blot analysis; format: functional, cell-based
Procedure, shortened: (§1)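 A549 cells grown in Ham's F12K with 10% fetal calf serum, exposed 48 h to compound. Whole-cell extracts prepared by freeze/thaw lysis, cleared at 15,000 × g. Extracts resolved on 15% SDS-PAGE, transferred to PVDF and probed with anti-human pol β antibody. Anti-β-actin served as loading control. HRP anti-goat IgG detection, followed by densitometric quantification.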

A549 [2] = experiment: Inhibition of bleomycin-induced unscheduled DNA synthesis in human A549 cells at 3 uM; format: functional, cell-based
Procedure, shortened: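 A549 cells (~5×10^5) treated with 10 mM bleomycin for 30 min at 37 °C. Then 10 mM hydroxyurea, 2 mM nicotinamide, 5 µCi [3H]thymidine and inhibitor added, incubated 3 h. Stopped with ice-cold saline. Cells collected and TCA-precipitated on ice 30 min for scintillation counting of incorporated label. Run in triplicate.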

A549 [3] = experiment: Cytotoxicity against human A549 cells after 48 hrs by MTT assay; details: A549, 48 h
A549 [4] = experiment: Effect on DNA polymerase beta expression in human A549 cells at 6 uM after 48 hrs by Western blot analysis; format: functional, cell-based; procedure, shortened: as §1
A549 [5] = experiment: Inhibition of bleomycin-induced unscheduled DNA synthesis in human A549 cells at 6 uM; format: functional, cell-based
Procedure, shortened: (§2)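 A549 cells (~5×10^5) treated with 10 mM bleomycin for 30 min at 37 °C. DMSO, 10 mM hydroxyurea, 2 mM nicotinamide, 5 μCi [3H]thymidine and inhibitor then added, triplicate flasks per concentration. Incubated 3 h, stopped with ice-cold saline. Cells pelleted and treated with ice-cold 5% TCA for 30 min; incorporated radioactivity read by scintillation counting.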

[6] = biological target: DNA polymerase beta (Rattus norvegicus) (UniProt P06766); experiment: Inhibition of lyase activity of DNA polymerase beta
[7] = biological target: DNA polymerase beta (Rattus norvegicus) (UniProt P06766); experiment: Inhibition of polymerase activity of DNA polymerase beta
A549 [8] = experiment: Effect on DNA polymerase beta expression in human A549 cells at 25 uM after 48 hrs by Western blot analysis; format: functional, cell-based
Procedure, shortened: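 A549 cells grown at 37 °C, 5% CO2 in Kaighn's F12 with 10% fetal calf serum, exposed 48 h to inhibitor at 25 μM (final DMSO <0.05%). Whole-cell extracts made by freeze/thaw, then resolved on 15% SDS-PAGE and blotted to PVDF. Probed with anti-human pol β antibody, with anti-β-actin as loading control. HRP detection; bands scanned and quantified.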

A549 [9] = experiment: Inhibition of bleomycin-induced unscheduled DNA synthesis in human A549 cells at 25 uM; format: functional, cell-based; procedure, shortened: as §2

C=C(C)[C@@H]1CC[C@]2(C(=O)O)CC[C@]3(C)[C@H](CC[C@@H]4[C@@]5(C)CC[C@H](O)C(C)(C)[C@@H]5CC[C@]43C)[C@@H]12 [BETULINIC ACID]
Activity (A549 [1]): inactive | Activity (A549 [2]): Active | IC50 (A549 [3]): 6.65 µM

O=c1ccc2ccc(Oc3cc4ccc(O)cc4oc3=O)cc2o1 [EDGEWORIN]
Activity (A549 [4]): inactive | Activity (A549 [5]): Active | IC50 (A549 [3]): 80.2 µM

CC[C@H](/C=C/[C@@H](C)[C@H]1CC[C@H]2[C@@H]3CC=C4C[C@@H](O)CC[C@]4(C)[C@H]3CC[C@]12C)C(C)C [STIGMASTEROL]
Activity (A549 [4]): inactive | IC50 [6]: 60.3 µM | IC50 [7]: > 250 µM | IC50 (A549 [3]): 98.2 µM

CC1(C)CC[C@]2(C(=O)O)CC[C@]3(C)C(=CC[C@@H]4[C@@]5(C)CC[C@H](O)C(C)(C)[C@@H]5CC[C@]43C)[C@@H]2C1 [OLEANOLIC_ACID]
Activity (A549 [8]): inactive | Activity (A549 [9]): Active | IC50 [6]: 26.3 µM | IC50 [7]: 25 µM | IC50 (A549 [3]): > 100 µM

Source: ChEMBL document CHEMBL1144753, “Inhibitors of DNA polymerase beta: activity and mechanism” (Bioorg Med Chem, 2008)
